Active and inactive are the calls of the source. The calls are words filed in the database; no cut-off is given here.
Assays:
SK-MES-1 = experiment: Antiproliferative activity against human SKMES1 cells by MTT assay; type: functional, cell-based
How it was run: (§1)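 Exponentially growing cells resuspended in growth medium with serial drug dilutions; viability read by MTT after 96 h at 37 °C, with untreated controls allowed at least three rounds of multiplication. IC50 is the concentration cutting proliferation by 50%, mean ± SD of three independent determinations. Haematological lines were grown in RPMI-1640 with 10% FCS and antibiotics. Solid-tumour lines were grown in their own media with 10% FCS.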

MT4 = experiment: Antiproliferative activity against human MT4 cells by MTT assay; type: functional, cell-based; how it was run: as §1
CCRF-SB = experiment: Antiproliferative activity against human CCRF-SB cells by MTT assay; type: functional, cell-based; how it was run: as §1
SK-MEL-28 = experiment: Antiproliferative activity against human SK-MEL-28 cells by MTT assay; type: functional, cell-based; how it was run: as §1
HepG2 = experiment: Antiproliferative activity against human HepG2 cells by MTT assay; type: functional, cell-based; how it was run: as §1
WIL2-NS = experiment: Antiproliferative activity against human WIL-2NS cells by MTT assay; type: functional, cell-based; how it was run: as §1
[1] = Antiproliferative activity against human CRL7065 cells by MTT assay; type: functional, cell-based; conditions: CRL-7065; how it was run: as §1
MCF7 [2] = experiment: Antiproliferative activity against human MCF7 cells by MTT assay; type: functional, cell-based; how it was run: as §1
DU-145 = experiment: Antiproliferative activity against human DU145 cells by MTT assay; type: functional, cell-based; how it was run: as §1
CCRF-CEM = experiment: Antiproliferative activity against human CCRF-CEM cells by MTT assay; type: functional, cell-based; how it was run: as §1
MCF7 [3] = experiment: Increase in p21/WAF1 expression level in MCF7 cells at 10 uM after 24 hrs; type: functional, cell-based; conditions: Homo sapiens, TDE = time-dependent effect
How it was run: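 MCF-7 cells plated at 5×10^5 per 6-cm plate the day before were treated at 10 µM for various times. Lysates were made by freeze-thaw in Tris-HCl buffer with protease and phosphatase inhibitors. 30 µg protein was run on 10% SDS-PAGE and transferred to nitrocellulose. Blots were probed overnight at 4 °C with anti-p21 monoclonal (1:200), then a secondary antibody, and detected by ECL; three experiments.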

MCF7 [4] = experiment: Cell cycle arrest in MCF7 cells by accumulation at S phase at 10 uM after 24 hrs; type: functional, Homo sapiens
How it was run: (§2)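 MCF-7 cells grown in DMEM with 2 mM L-glutamine and 10% heat-inactivated FBS, seeded at 5×10^5 cells/well. After 24 h they were exposed to compound at 10 µM for 24 h. Cells plus supernatant were collected, stained with Nicoletti reagent and DNA content read by flow cytometry (FL2, linear amplification). Phase distribution was modelled from the histograms.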

MCF7 [5] = experiment: Cell cycle arrest in MCF7 cells by accumulation at GO/G1 phase at 10 uM after 24hrs; type: functional, Homo sapiens; how it was run: as §2
MCF7 [6] = experiment: Induction of apoptosis in human MCF7 cells up to 50 uM after 24 hrs by propidium iodide satining assay; type: functional, cell-based
How it was run: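 MCF-7 cells treated at 10–50 µM for 24 h were washed in PBS. They were resuspended in 0.1% sodium citrate, 0.1% Triton X-100 and 50 µg/mL propidium iodide, then kept 30 min at 4 °C in the dark. Nuclei were read by flow cytometry on a log scale with debris gated out. The % hypodiploid nuclei is from three experiments in triplicate.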

MCF7 [7] = experiment: Cell cycle arrest in MCF7 cells by accumulation at G2/M phase at 10 uM after 24 hrs; type: functional, Homo sapiens; how it was run: as §2

Structure (SMILES)	IC50 (SK-MES-1) [µM]	IC50 (MT4) [µM]	IC50 (CCRF-SB) [µM]	IC50 (SK-MEL-28) [µM]	IC50 (HepG2) [µM]	IC50 (WIL2-NS) [µM]	IC50 [1] [µM]	IC50 (MCF7 [2]) [µM]	IC50 (DU-145) [µM]	IC50 (CCRF-CEM) [µM]	Activity (MCF7 [3])	Activity (MCF7 [4]) [%]	Activity (MCF7 [5]) [%]	Activity (MCF7 [6])	Activity (MCF7 [7]) [%]
CC(=O)Nc1cccc(-c2cc(CN3CC4CCC(C3)N4Cc3ccnc(-c4cccc(NC(C)=O)c4)c3)ccn2)c1	33	> 100	17	34	43	25	> 100	23	24	16	–	–	–	–	–
c1ccc(-c2cc(CN3CC4CCC(C3)N4Cc3ccnc(-c4ccccc4)c3)ccn2)cc1	11	19	11	8	11	15	> 100	9	8	8	–	–	–	–	–
Oc1cccc(-c2cc(CN3CC4CCC(C3)N4Cc3ccnc(-c4cccc(O)c4)c3)ccn2)c1	> 100	–	16	> 100	> 100	28	> 100	> 100	> 100	14	–	–	–	–	–
Sc1ncnc2nc[nH]c12 [MERCAPTOPURINE ANHYDROUS]	58	0.1	1	15	8	3	> 100	3	2	1	–	–	–	–	–
c1ccc(-c2cccc(CN3CC4CCC(C3)N4Cc3cccc(-c4ccccc4)c3)c2)cc1	10	–	10	15	38	12	41	25	14	12	–	–	–	–	–
COc1cc(-c2cc(CN3CC4CCC(C3)N4Cc3ccnc(-c4cc(OC)c(OC)c(OC)c4)c3)ccn2)cc(OC)c1OC	10	2	3	4	8	3	> 100	5	14	2	tde	4.6	87	inactive	7.5
CC[C@@]1(O)C(=O)OCc2c1cc1n(c2=O)Cc2cc3ccccc3nc2-1 [CAMPTOTHECIN]	0.01	0.004	0.003	0.04	0.03	0.005	0.5	0.04	0.01	0.003	–	–	–	–	–
c1ccc2c(CN3CC4CCC(C3)N4Cc3cccc4ccccc34)cccc2c1	17	–	7	13	18	7	20	11	80	8	–	–	–	–	–
O=[N+]([O-])c1ccc(-c2cc(CN3CC4CCC(C3)N4Cc3ccnc(-c4ccc([N+](=O)[O-])cc4)c3)ccn2)cc1	> 100	–	> 100	> 100	> 100	> 100	> 100	> 100	> 100	91	–	–	–	–	–
Clc1ccc(-c2cc(CN3CC4CCC(C3)N4Cc3ccnc(-c4ccc(Cl)cc4)c3)ccn2)cc1	12	–	13	10	9	29	> 100	10	9	7	–	–	–	–	–
O=C1C2CCC(N2)C(=O)N1Cc1ccccc1	81	> 100	88	96	92	> 100	> 100	86	87	85	–	–	–	–	–
O=[N+]([O-])c1cccc(-c2cc(CN3CC4CCC(C3)N4Cc3ccnc(-c4cccc([N+](=O)[O-])c4)c3)ccn2)c1	30	–	27	31	41	63	> 100	68	85	36	–	–	–	–	–
CC(=O)Nc1ccc(-c2cc(CN3CC4CCC(C3)N4Cc3ccnc(-c4ccc(NC(C)=O)cc4)c3)ccn2)cc1	22	18	25	20	30	30	> 100	43	42	19	–	–	–	–	–
COc1ccc(-c2cc(CN3CC4CCC(C3)N4Cc3ccnc(-c4ccc(OC)cc4)c3)ccn2)cc1	3	4	5	2	3	6	> 100	6	2	3	–	–	–	–	–
Oc1ccc(-c2cc(CN3CC4CCC(C3)N4Cc3ccnc(-c4ccc(O)cc4)c3)ccn2)cc1	23	–	12	19	13	18	80	25	15	15	–	–	–	–	–
c1ccc(CN2CC3CCC(C2)N3Cc2ccccc2)cc1	> 100	> 100	81	> 100	> 100	60	> 100	> 100	> 100	46	–	–	–	–	–
COc1cccc(-c2cc(CN3CC4CCC(C3)N4Cc3ccnc(-c4cccc(OC)c4)c3)ccn2)c1	8	–	12	8	15	13	> 100	15	9	11	–	–	–	–	–
c1ccc(-c2ccc(CN3CC4CCC(C3)N4Cc3ccc(-c4ccccc4)cc3)cc2)cc1	43	> 100	6	6	45	11	> 100	84	7	7	–	–	–	–	–
c1ccc2c(c1)ccc1c(CN3CC4CCC(C3)N4Cc3cccc4c3ccc3ccccc34)cccc12	40	–	9	30	50	6	69	54	41	6	–	–	–	–	–
Cc1cccc(-c2cc(CN3CC4CCC(C3)N4Cc3ccnc(-c4cccc(C)c4)c3)ccn2)c1	18	> 100	18	15	41	25	> 100	24	34	18	–	–	–	–	–
Cc1ccc(-c2cc(CN3CC4CCC(C3)N4Cc3ccnc(-c4ccc(C)cc4)c3)ccn2)cc1	8	–	12	7	7	26	> 100	7	7	8	–	–	–	–	–
c1ccc(CN2CC3CCC(C2)N3)cc1	> 100	> 100	> 100	> 100	> 100	> 100	> 100	> 100	> 100	> 100	–	–	–	–	–
